From ChEMBL document CHEMBL1212840, “Lysine N(epsilon)-trimethylation, a tool for improving the selectivity of antimicrobial peptides” (J Med Chem, 2010)
Square brackets hold non-standard residues; d marks the D form. Peptide text beside a SMILES is read from it. Lys(Me3) = C[N+](C)(C)CCCC[C@H](N)C(=O)O

Key:
[1] = Selectivity index, ratio of IC50 for sheep erythrocyte to LC50 for Leishmania donovani MHOM/SD/001S-2D promastigotes
Procedure, shortened: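 SI = HC50/LC50. For HC50, washed sheep erythrocytes at 2 × 10^7 cells/mL in Hank's are exposed to peptide for 4 h at 37 °C. Hemoglobin in the supernatant is read at 550 nm; 0.1% Triton X-100 gives full lysis, and HC50 is 50% release.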

[2] = Selectivity index, ratio of IC50 for sheep erythrocyte to LC50 for Leishmania pifanoi MHOM/VE/60/LTrod amastigotes
Procedure, shortened: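 SI = HC50/LC50. HC50 comes from sheep erythrocytes (2 × 10^7 cells/mL in Hank's, 4 h, 37 °C, hemoglobin at 550 nm, 0.1% Triton X-100 as full lysis). For LC50, L. pifanoi axenic amastigotes at 2 × 10^7/mL in Hank's + 20 mM glucose get peptide for 4 h at 32 °C. An aliquot is then regrown in complete medium for 96 h at 32 °C.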

Leishmania donovani [3] = assay: Antileishmanial activity against Leishmania donovani MHOM/SD/001S-2D promastigotes after 72 hrs by MTT assay; assay type: functional, organism-based
Procedure, shortened: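 L. donovani promastigotes (strain MHOM/SD/00/1S-2D) are harvested at late exponential phase and washed in Hank's + 20 mM D-glucose, pH 7.2. They are treated with peptide at 2 × 10^7 parasites/mL for 4 h at 26 °C. A 20 μL aliquot then goes into complete medium for 72 h at 26 °C to let survivors proliferate. LC50 is 50% inhibition of proliferation. Triplicates, repeated at least twice.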

Leishmania pifanoi [4] = assay: Antileishmanial activity against Leishmania pifonoi MHOM/VE/60/LTrod promastigotes after 72 hrs by MTT assay; assay type: functional, organism-based
[5] = Toxicity in sheep erythrocyte assessed as hemolysis; assay type: cell-based, Ovis aries; conditions: sheep erythrocytes
Procedure, shortened: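 Washed sheep erythrocytes at 2 107 cells/mL in Hank's medium were exposed to peptide for 4 h at 37 °C, then spun (5 min, 4 °C). Hemoglobin in the supernatant was read at 550 nm. HC50 is the peptide concentration releasing 50% of the hemoglobin freed by 0.1% Triton X-100.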

Staphylococcus aureus = assay: Antimicrobial activity against Staphylococcus aureus CECT 240 by turbidimetry; assay type: functional
Acinetobacter baumannii = assay: Antimicrobial activity against Acinetobacter baumannii ATCC 19606 ATCC 19606 by turbidimetry; assay type: functional
[6] = Selectivity index, ratio of HC50 for sheep erythrocyte to MIC50 for Staphylococcus aureus CECT 240; assay type: functional
[7] = Selectivity index, ratio of HC50 for sheep erythrocyte to MIC50 for Acinetobacter baumannii ATCC 19606 ATCC 19606; assay type: functional
Leishmania pifanoi [8] = assay: Antileishmanial activity against Leishmania pifonoi MHOM/VE/60/LTrod amastigotes after 4 hrs by MTT assay
Leishmania donovani [9] = assay: Antileishmanial activity against Leishmania donovani MHOM/SD/001S-2D promastigotes after 4 hrs by MTT assay

Molecule | Selectivity Index [1] | Selectivity Index [2] | LC50 (Leishmania donovani [3]) [µM] | LC50 (Leishmania pifanoi [4]) [µM] | HC50 [5] [µM] | MIC50 (Staphylococcus aureus) [µM] | MIC50 (Acinetobacter baumannii) [µM] | Selectivity Index [6] | Selectivity Index [7] | IC50 (Leishmania pifanoi [8]) [µM] | IC50 (Leishmania donovani [9]) [µM]
H-KWKLFKKIGAVLKVL-NH2 | 26.8 | 8.9 | 1.5 | 4.5 | 40.2 | 2.9 | 1.1 | 13.8 | 36.5 | 4.3 | 1.8
CC[C@H](C)[C@H](NC(=O)[C@H](CCCCN)NC(=O)[C@H](CCCC[N+](C)(C)C)NC(=O)[C@H](Cc1ccccc1)NC(=O)[C@H](CC(C)C)NC(=O)[C@H](CCCC[N+](C)(C)C)NC(=O)[C@H](Cc1c[nH]c2ccccc12)NC(=O)[C@@H](N)CCCCN)C(=O)NCC(=O)N[C@@H](C)C(=O)N[C@H](C(=O)N[C@@H](CC(C)C)C(=O)N[C@@H](CCCCN)C(=O)N[C@H](C(=O)N[C@@H](CC(C)C)C(N)=O)C(C)C)C(C)C.[Cl-].[Cl-] (H-KW[Lys(Me3)]LF[Lys(Me3)]KIGAVLKVL-NH2) | 17.4 | 7.1 | 6.7 | 16.5 | 117 | 6.2 | 2 | 18.9 | 58.6 | 7.4 | 5.1
CC[C@H](C)[C@H](NC(=O)[C@H](CCCCN)NC(=O)[C@H](CCCCN)NC(=O)[C@H](Cc1ccccc1)NC(=O)[C@H](CC(C)C)NC(=O)[C@H](CCCC[N+](C)(C)C)NC(=O)[C@H](Cc1c[nH]c2ccccc12)NC(=O)[C@@H](N)CCCC[N+](C)(C)C)C(=O)NCC(=O)N[C@@H](C)C(=O)N[C@H](C(=O)N[C@@H](CC(C)C)C(=O)N[C@@H](CCCCN)C(=O)N[C@H](C(=O)N[C@@H](CC(C)C)C(N)=O)C(C)C)C(C)C.[Cl-].[Cl-] (H-[Lys(Me3)]W[Lys(Me3)]LFKKIGAVLKVL-NH2) | 6.7 | 4.2 | 15.5 | 24.8 | 105 | 8 | 3.5 | 13.1 | 30 | 16.2 | 12.8
CC[C@H](C)[C@H](NC(=O)[C@H](CCCCN)NC(=O)[C@H](CCCCN)NC(=O)[C@H](Cc1ccccc1)NC(=O)[C@H](CC(C)C)NC(=O)[C@H](CCCCN)NC(=O)[C@H](Cc1c[nH]c2ccccc12)NC(=O)[C@@H](N)CCCC[N+](C)(C)C)C(=O)NCC(=O)N[C@@H](C)C(=O)N[C@H](C(=O)N[C@@H](CC(C)C)C(=O)N[C@@H](CCCCN)C(=O)N[C@H](C(=O)N[C@@H](CC(C)C)C(N)=O)C(C)C)C(C)C.[Cl-] (H-[Lys(Me3)]WKLFKKIGAVLKVL-NH2) | 27.6 | 12 | 2.8 | 6.4 | 77.2 | 3.4 | 1.3 | 22.7 | 59.4 | 6 | 3.9
CC[C@H](C)[C@H](NC(=O)[C@H](CCCC[N+](C)(C)C)NC(=O)[C@H](CCCC[N+](C)(C)C)NC(=O)[C@H](Cc1ccccc1)NC(=O)[C@H](CC(C)C)NC(=O)[C@H](CCCC[N+](C)(C)C)NC(=O)[C@H](Cc1c[nH]c2ccccc12)NC(=O)[C@@H](N)CCCC[N+](C)(C)C)C(=O)NCC(=O)N[C@@H](C)C(=O)N[C@H](C(=O)N[C@@H](CC(C)C)C(=O)N[C@@H](CCCC[N+](C)(C)C)C(=O)N[C@H](C(=O)N[C@@H](CC(C)C)C(N)=O)C(C)C)C(C)C (H-[Lys(Me3)]W[Lys(Me3)]LF[Lys(Me3)][Lys(Me3)]IGAVL[Lys(Me3)]VL-NH2) | – | – | > 50 | > 50 | > 200 | > 30 | > 30 | – | – | > 50 | > 50
CC[C@H](C)[C@H](NC(=O)[C@H](CCCCN)NC(=O)[C@H](CCCC[N+](C)(C)C)NC(=O)[C@H](Cc1ccccc1)NC(=O)[C@H](CC(C)C)NC(=O)[C@H](CCCCN)NC(=O)[C@H](Cc1c[nH]c2ccccc12)NC(=O)[C@@H](N)CCCCN)C(=O)NCC(=O)N[C@@H](C)C(=O)N[C@H](C(=O)N[C@@H](CC(C)C)C(=O)N[C@@H](CCCCN)C(=O)N[C@H](C(=O)N[C@@H](CC(C)C)C(N)=O)C(C)C)C(C)C.[Cl-] (H-KWKLF[Lys(Me3)]KIGAVLKVL-NH2) | 92.7 | 9.6 | 1.7 | 16.3 | 158 | 4.6 | 1.4 | 34.3 | 112.2 | 13.4 | 3.7
CC[C@H](C)[C@H](NC(=O)[C@H](CCCC[N+](C)(C)C)NC(=O)[C@H](CCCCN)NC(=O)[C@H](Cc1ccccc1)NC(=O)[C@H](CC(C)C)NC(=O)[C@H](CCCCN)NC(=O)[C@H](Cc1c[nH]c2ccccc12)NC(=O)[C@@H](N)CCCCN)C(=O)NCC(=O)N[C@@H](C)C(=O)N[C@H](C(=O)N[C@@H](CC(C)C)C(=O)N[C@@H](CCCCN)C(=O)N[C@H](C(=O)N[C@@H](CC(C)C)C(N)=O)C(C)C)C(C)C.[Cl-] (H-KWKLFK[Lys(Me3)]IGAVLKVL-NH2) | 71.3 | 13.5 | 2.3 | 12.1 | 164 | 7.2 | 1.9 | 22.8 | 86.3 | 11.4 | 3.7
CC[C@H](C)[C@H](NC(=O)[C@H](CCCCN)NC(=O)[C@H](CCCCN)NC(=O)[C@H](Cc1ccccc1)NC(=O)[C@H](CC(C)C)NC(=O)[C@H](CCCCN)NC(=O)[C@H](Cc1c[nH]c2ccccc12)NC(=O)[C@@H](N)CCCCN)C(=O)NCC(=O)N[C@@H](C)C(=O)N[C@H](C(=O)N[C@@H](CC(C)C)C(=O)N[C@@H](CCCC[N+](C)(C)C)C(=O)N[C@H](C(=O)N[C@@H](CC(C)C)C(N)=O)C(C)C)C(C)C.[Cl-] (H-KWKLFKKIGAVL[Lys(Me3)]VL-NH2) | 63 | 13.5 | 2.5 | 11.6 | 157 | 4.4 | 2.1 | 35.8 | 74.9 | 10.1 | 3.5
CC[C@H](C)[C@H](NC(=O)[C@H](CCCC[N+](C)(C)C)NC(=O)[C@H](CCCC[N+](C)(C)C)NC(=O)[C@H](Cc1ccccc1)NC(=O)[C@H](CC(C)C)NC(=O)[C@H](CCCCN)NC(=O)[C@H](Cc1c[nH]c2ccccc12)NC(=O)[C@@H](N)CCCCN)C(=O)NCC(=O)N[C@@H](C)C(=O)N[C@H](C(=O)N[C@@H](CC(C)C)C(=O)N[C@@H](CCCCN)C(=O)N[C@H](C(=O)N[C@@H](CC(C)C)C(N)=O)C(C)C)C(C)C.[Cl-].[Cl-] (H-KWKLF[Lys(Me3)][Lys(Me3)]IGAVLKVL-NH2) | 25.3 | 4.9 | 5.3 | 27 | 134 | 10.7 | 2.6 | 12.5 | 51.5 | 9.2 | 6.1
CC[C@H](C)[C@H](NC(=O)[C@H](CCCCN)NC(=O)[C@H](CCCCN)NC(=O)[C@H](Cc1ccccc1)NC(=O)[C@H](CC(C)C)NC(=O)[C@H](CCCC[N+](C)(C)C)NC(=O)[C@H](Cc1c[nH]c2ccccc12)NC(=O)[C@@H](N)CCCCN)C(=O)NCC(=O)N[C@@H](C)C(=O)N[C@H](C(=O)N[C@@H](CC(C)C)C(=O)N[C@@H](CCCCN)C(=O)N[C@H](C(=O)N[C@@H](CC(C)C)C(N)=O)C(C)C)C(C)C.[Cl-] (H-KW[Lys(Me3)]LFKKIGAVLKVL-NH2) | 27.6 | 10.4 | 3.1 | 8.2 | 85.6 | 2.4 | 1.7 | 35.7 | 50.3 | 9.4 | 3.3
